ChEMBL document CHEMBL3352499, “One pot three components microwave assisted and conventional synthesis of new 3-(4-chloro-2-hydroxyphenyl)-2-(substituted) thiazolidin-4-one as antimicrobial agents” (Bioorg Med Chem Lett, 2014)
Converted amounts (≈) assume the structure as drawn. Structures can show the parent of a compound that is named as a salt.

Legend:
[1] = system: Aspergillus flavus; assay: Antimicrobial activity against Aspergillus flavus NCIM-539 after 20 hrs by two fold serial macrodilution technique; assay type: functional; details: NCIM-539, 20 h
[2] = system: Cryptococcus neoformans; assay: Antimicrobial activity against Cryptococcus neoformans NCIM-3378 after 20 hrs by two fold serial macrodilution technique; assay type: functional; details: NCIM-3378, 20 h
[3] = system: Bacillus subtilis; assay: Antimicrobial activity against Bacillus subtilis NCIM-2063 after 20 hrs by two fold serial macrodilution technique; assay type: functional; details: NCIM-2063, 20 h
Summary of the method: (§1)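 Serial macrodilution in 96-well microtiter plates. Compounds were dissolved in saline (0.8% NaCl) containing 5% DMSO, and strains were incubated with a range of concentrations for 20 h at 37 °C on a rotary shaker (160 rpm). MIC was the lowest concentration without growth. Runs were in triplicate, with the mean taken. The negative control was 5% DMSO.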

[4] = system: Aspergillus niger; assay: Fungicidal activity against Aspergillus niger NCIM-1196 after 48 to 72 hrs by two fold serial macrodilution technique; assay type: functional
Summary of the method: (§2)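 Serial subcultivation followed 72 h of exposure to compounds dissolved in saline containing 5% DMSO. MBC/MFC was the lowest concentration with no visible growth, taken as 99.5% killing of the original inoculum. Runs were in triplicate, with the mean reading used.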

[5] = system: Staphylococcus aureus; assay: Bactericidal activity against Staphylococcus aureus NCIM-2901 after 72 hrs by two fold serial macrodilution technique; assay type: functional; details: NCIM-2901, 72 h; summary of the method: as §2
[6] = system: Cryptococcus neoformans; assay: Fungicidal activity against Cryptococcus neoformans NCIM-3378 after 48 to 72 hrs by two fold serial macrodilution technique; assay type: functional; summary of the method: as §2
[7] = system: Staphylococcus aureus; assay: Antimicrobial activity against Staphylococcus aureus NCIM-2901 after 20 hrs by two fold serial macrodilution technique; assay type: functional; details: NCIM-2901, 20 h; summary of the method: as §1
[8] = system: Escherichia coli; assay: Antimicrobial activity against Escherichia coli NCIM-2256 after 20 hrs by two fold serial macrodilution technique; assay type: functional; details: NCIM-2256, 20 h; summary of the method: as §1
[9] = system: Salmonella typhimurium; assay: Antimicrobial activity against […] after 20 hrs by two fold serial macrodilution technique; assay type: functional, Salmonella enterica subsp. enterica serovar Typhimurium; details: Salmonella enterica; summary of the method: as §1
[10] = system: Aspergillus niger; assay: Antimicrobial activity against Aspergillus niger NCIM-1196 after 20 hrs by two fold serial macrodilution technique; assay type: functional; details: NCIM-1196, 20 h
[11] = system: MCF7; assay: Cytotoxicity against human MCF7 cells by SRB method; assay type: cell-based
Summary of the method: (§3)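 SRB colorimetric growth assay. IC50, in µM, was the concentration inhibiting cell growth by 50% relative to untreated control cells. Runs were in triplicate in three independent experiments, with means reported. The positive control was doxorubicin.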

[12] = system: Candida albicans; assay: Fungicidal activity against Candida albicans NCIM-3471 after 48 to 72 hrs by two fold serial macrodilution technique; assay type: functional; summary of the method: as §2
[13] = system: Escherichia coli; assay: Bactericidal activity against Escherichia coli NCIM-2256 after 72 hrs by two fold serial macrodilution technique; assay type: functional; details: NCIM-2256, 72 h; summary of the method: as §2
[14] = system: Aspergillus flavus; assay: Fungicidal activity against Aspergillus flavus NCIM-539 after 48 to 72 hrs by two fold serial macrodilution technique; assay type: functional; summary of the method: as §2
[15] = system: Candida albicans; assay: Antimicrobial activity against Candida albicans NCIM-3471 after 20 hrs by two fold serial macrodilution technique; assay type: functional; details: NCIM-3471, 20 h
[16] = system: HeLa; assay: Cytotoxicity against human HeLa cells by SRB method; assay type: cell-based; summary of the method: as §3
[17] = system: Salmonella typhimurium; assay: Bactericidal activity against […] after 72 hrs by two fold serial macrodilution technique; assay type: functional, Salmonella enterica subsp. enterica serovar Typhimurium; details: Salmonella enterica; summary of the method: as §2
[18] = system: Bacillus subtilis; assay: Bactericidal activity against Bacillus subtilis NCIM-2063 after 72 hrs by two fold serial macrodilution technique; assay type: functional; details: NCIM-2063, 72 h; summary of the method: as §2

O=C1CSC(c2cccs2)N1c1ccc(Cl)cc1O (stereo not given)
MIC [1]: 25 µg/mL (≈ 80.2 µM) | MIC [2]: 95 µg/mL (≈ 305 µM) | MIC [3]: 35 µg/mL (≈ 112 µM) | MFC [4]: 155 µg/mL (≈ 497 µM) | MBC [5]: 150 µg/mL (≈ 481 µM) | MFC [6]: 160 µg/mL (≈ 513 µM) | MIC [7]: 60 µg/mL (≈ 192 µM) | MIC [8]: 85 µg/mL (≈ 273 µM) | MIC [9]: 70 µg/mL (≈ 224 µM) | MIC [10]: 70 µg/mL (≈ 224 µM) | IC50 [11]: 64.9 µM | MFC [12]: 160 µg/mL (≈ 513 µM) | MBC [13]: 160 µg/mL (≈ 513 µM) | MFC [14]: 45 µg/mL (≈ 144 µM) | MIC [15]: 100 µg/mL (≈ 321 µM) | IC50 [16]: 66.6 µM | MBC [17]: 155 µg/mL (≈ 497 µM) | MBC [18]: 55 µg/mL (≈ 176 µM)

O=C1CSC(c2ccccn2)N1c1ccc(Cl)cc1O (stereo not given)
MIC [1]: 100 µg/mL (≈ 326 µM) | MIC [2]: 75 µg/mL (≈ 244 µM) | MIC [3]: 85 µg/mL (≈ 277 µM) | MFC [4]: 155 µg/mL (≈ 505 µM) | MBC [5]: 155 µg/mL (≈ 505 µM) | MFC [6]: 150 µg/mL (≈ 489 µM) | MIC [7]: 60 µg/mL (≈ 196 µM) | MIC [8]: 90 µg/mL (≈ 293 µM) | MIC [9]: 85 µg/mL (≈ 277 µM) | MIC [10]: 80 µg/mL (≈ 261 µM) | IC50 [11]: 88.7 µM | MFC [12]: 155 µg/mL (≈ 505 µM) | MBC [13]: 165 µg/mL (≈ 538 µM) | MFC [14]: 165 µg/mL (≈ 538 µM) | MIC [15]: 55 µg/mL (≈ 179 µM) | IC50 [16]: 87.2 µM | MBC [17]: 150 µg/mL (≈ 489 µM) | MBC [18]: 165 µg/mL (≈ 538 µM)

O=C1CSC(c2ccc(O)cc2)N1c1ccc(Cl)cc1O (stereo not given)
MIC [1]: 20 µg/mL (≈ 62.2 µM) | MIC [2]: 60 µg/mL (≈ 186 µM) | MIC [3]: 15 µg/mL (≈ 46.6 µM) | MFC [4]: 115 µg/mL (≈ 357 µM) | MBC [5]: 20 µg/mL (≈ 62.2 µM) | MIC [7]: 6 µg/mL (≈ 18.6 µM) | MIC [8]: 20 µg/mL (≈ 62.2 µM) | MIC [9]: 25 µg/mL (≈ 77.7 µM) | MIC [10]: 55 µg/mL (≈ 171 µM) | IC50 [11]: 59.4 µM | MFC [12]: 40 µg/mL (≈ 124 µM) | MBC [13]: 35 µg/mL (≈ 109 µM) | MFC [14]: 35 µg/mL (≈ 109 µM) | MIC [15]: 25 µg/mL (≈ 77.7 µM) | IC50 [16]: 63.8 µM | MBC [17]: 45 µg/mL (≈ 140 µM) | MBC [18]: 25 µg/mL (≈ 77.7 µM)

Cc1ncsc1C1SCC(=O)N1c1ccc(Cl)cc1O (stereo not given)
MIC [1]: 3 µg/mL (≈ 9.18 µM) | MIC [2]: 55 µg/mL (≈ 168 µM) | MIC [3]: 30 µg/mL (≈ 91.8 µM) | MFC [4]: 135 µg/mL (≈ 413 µM) | MBC [5]: 20 µg/mL (≈ 61.2 µM) | MIC [7]: 15 µg/mL (≈ 45.9 µM) | MIC [8]: 15 µg/mL (≈ 45.9 µM) | MIC [9]: 20 µg/mL (≈ 61.2 µM) | MIC [10]: 80 µg/mL (≈ 245 µM) | IC50 [11]: 75.7 µM | MFC [12]: 45 µg/mL (≈ 138 µM) | MBC [13]: 20 µg/mL (≈ 61.2 µM) | MFC [14]: 20 µg/mL (≈ 61.2 µM) | MIC [15]: 30 µg/mL (≈ 91.8 µM) | IC50 [16]: 78.5 µM | MBC [17]: 40 µg/mL (≈ 122 µM) | MBC [18]: 55 µg/mL (≈ 168 µM)

N#Cc1ccc(C2SCC(=O)N2c2ccc(Cl)cc2O)cc1 (stereo not given)
MIC [1]: 60 µg/mL (≈ 181 µM) | MIC [2]: 85 µg/mL (≈ 257 µM) | MIC [3]: 100 µg/mL (≈ 302 µM) | MFC [4]: 145 µg/mL (≈ 438 µM) | MBC [5]: 145 µg/mL (≈ 438 µM) | MIC [7]: 35 µg/mL (≈ 106 µM) | MIC [8]: 90 µg/mL (≈ 272 µM) | MIC [9]: 55 µg/mL (≈ 166 µM) | MIC [10]: 100 µg/mL (≈ 302 µM) | IC50 [11]: 81.2 µM | MFC [12]: 140 µg/mL (≈ 423 µM) | MBC [13]: 120 µg/mL (≈ 363 µM) | MFC [14]: 115 µg/mL (≈ 348 µM) | MIC [15]: 90 µg/mL (≈ 272 µM) | IC50 [16]: 83.2 µM | MBC [17]: 115 µg/mL (≈ 348 µM) | MBC [18]: 140 µg/mL (≈ 423 µM)

CC1(C)S[C@@H]2[C@H](NC(=O)[C@H](N)c3ccccc3)C(=O)N2[C@H]1C(=O)O [AMPICILLIN]
MIC [3]: 12.5 µg/mL (≈ 35.8 µM) | MBC [5]: 17.5 µg/mL (≈ 50.1 µM) | MIC [7]: 12.5 µg/mL (≈ 35.8 µM) | MIC [8]: 12.5 µg/mL (≈ 35.8 µM) | MIC [9]: 12.5 µg/mL (≈ 35.8 µM) | MBC [13]: 17.5 µg/mL (≈ 50.1 µM) | MBC [17]: 17.5 µg/mL (≈ 50.1 µM) | MBC [18]: 17.5 µg/mL (≈ 50.1 µM)

O=C(O)c1cn(C2CC2)c2cc(N3CCNCC3)c(F)cc2c1=O [CIPROFLOXACIN]
MIC [3]: 6.25 µg/mL (≈ 18.9 µM) | MBC [5]: 13 µg/mL (≈ 39.2 µM) | MIC [8]: 7.5 µg/mL (≈ 22.6 µM) | MIC [9]: 7.5 µg/mL (≈ 22.6 µM) | MBC [13]: 8 µg/mL (≈ 24.1 µM) | MBC [17]: 8 µg/mL (≈ 24.1 µM) | MBC [18]: 13 µg/mL (≈ 39.2 µM)

COc1cccc2c1C(=O)c1c(O)c3c(c(O)c1C2=O)C[C@@](O)(C(=O)CO)C[C@@H]3O[C@H]1C[C@H](N)[C@H](O)[C@H](C)O1 [DOXORUBICIN HYDROCHLORIDE]
IC50 [11]: < 0.1 µM | IC50 [16]: < 0.1 µM

OC(Cn1cncn1)(Cn1cncn1)c1ccc(F)cc1F [FLUCONAZOLE]
MIC [1]: 6.25 µg/mL (≈ 20.4 µM) | MIC [2]: 6.25 µg/mL (≈ 20.4 µM) | MFC [4]: 16.5 µg/mL (≈ 53.9 µM) | MFC [6]: 16.5 µg/mL (≈ 53.9 µM) | MIC [10]: 6.25 µg/mL (≈ 20.4 µM) | MFC [12]: 22.5 µg/mL (≈ 73.5 µM) | MFC [14]: 16.5 µg/mL (≈ 53.9 µM) | MIC [15]: 10 µg/mL (≈ 32.7 µM)

Clc1ccc(COC(Cn2ccnc2)c2ccc(Cl)cc2Cl)c(Cl)c1 (stereo not given) [MICONAZOLE]
MIC [1]: 3.25 µg/mL (≈ 7.81 µM) | MIC [2]: 3.25 µg/mL (≈ 7.81 µM) | MFC [4]: 12.5 µg/mL (≈ 30 µM) | MFC [6]: 12.5 µg/mL (≈ 30 µM) | MIC [10]: 3.25 µg/mL (≈ 7.81 µM) | MFC [12]: 12.5 µg/mL (≈ 30 µM) | MFC [14]: 12.5 µg/mL (≈ 30 µM) | MIC [15]: 3.25 µg/mL (≈ 7.81 µM)
